A selection: hits, their analogues and other compounds. The true share with any hit is near 10%.
WT yeast gro inh: growth inhibition of WT yeast, mitochondrial fusion screen; inhibition, % at 10 µM; AID 1362; hit rate 2.1% among 190,000; mitochondrial fusion phenotypic screen, WT strain; in the data active = inhibition above about 58%; tested in S. cerevisiae
Diaphorase act: diaphorase activation or chemical reduction counter-screen; Diaphorase/resazurin coupled assay, resorufin fluorescence, 16 min; stronger effect = higher value; 1 = vehicle wells, 0 = NADH-free wells; activation factor at 20 µM; hit rate 0.005% among 190,000;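 active = diaphorase activity raised at least twofold by the compound at 20 µM; inactive = activation factor below 2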
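Material: purified diaphorase enzyme from Clostridium kluyveri / Medium: HEPES pH 7.4 buffer with MgCl2 and Tween 20 / Schedule: enzyme reaction of 16 min at room temperature / Measured by: resorufin fluorescence, excitation 544 nm, emission 590 nm / Evaluation: rise in resorufin formation, marking diaphorase activation or chemical reduction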
PMI activator: increases human mannose-6-phosphate isomerase activity; purified human PMI, coupled resazurin fluorescence, 20 min; stronger effect = higher value; 1 = vehicle control, 0 substrate-free wells; activation factor at 20 µM; hit rate 0.005% among 190,000;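 active = activation factor of 2 or more at 20 µM, relative to plate controls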
Target sequence (P34949 whole entry, looked up): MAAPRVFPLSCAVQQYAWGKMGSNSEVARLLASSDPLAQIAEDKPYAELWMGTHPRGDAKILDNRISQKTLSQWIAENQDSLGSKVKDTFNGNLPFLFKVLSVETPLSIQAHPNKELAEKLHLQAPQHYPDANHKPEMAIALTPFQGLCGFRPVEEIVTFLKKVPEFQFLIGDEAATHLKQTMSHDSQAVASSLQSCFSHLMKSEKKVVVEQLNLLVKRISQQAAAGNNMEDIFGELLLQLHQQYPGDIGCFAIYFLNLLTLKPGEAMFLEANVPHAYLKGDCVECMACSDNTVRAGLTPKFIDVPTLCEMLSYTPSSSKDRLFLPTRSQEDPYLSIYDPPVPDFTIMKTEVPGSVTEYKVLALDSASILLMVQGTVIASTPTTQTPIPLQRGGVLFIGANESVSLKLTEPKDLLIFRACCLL
PMI act satM6P: increases human PMI activity with near-saturating mannose 6-phosphate; P34949; coupled PMI enzyme assay, resazurin fluorescence, 20 min; stronger effect = higher value; 1 = untreated enzyme, 0 = substrate-free blank; activation factor at 20 µM; hit rate 0.34% among 190,000; AID 1216;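 active = activation factor of 2 or more at 20 µM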
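Material: human phosphomannose isomerase with PGI, G6PDH, diaphorase coupling enzymes; amount: PMI at 15 ng/mL final; also added: Mannose-6-phosphate 1.0 mM (near-saturating) plus 0.22 mM NADP+; incubation: enzyme reaction with compound 20 min at room temperature; signal: resorufin fluorescence (Ex 544/Em 590 nm) from resazurin via diaphorase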
L major viab: Leishmania major promastigote growth inhibition; Leishmania major promastigotes, resazurin fluorescence viability; inhibition, % at 10 µM; AID 1063; hit rate 9% among 200,000; in the data active = inhibition above about 50%;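 also: promastigotes grown with compound for 44 hours at 28 °C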
* = called active by the depositor; x = no result shown.

SMILES | WT yeast gro inh | Diaphorase act | PMI activator | PMI act satM6P | L major viab
S=C(N/N=C1\C2CN3CCN(C2)CC1(c1ccccc1)C3)Nc1ccccc1 | 1 | 0.7 | 0.9 | 0.6 | -1
Cc1ccc(NC(=O)Cn2cc(S(=O)(=O)c3ccccc3)c(=O)c3cc(F)ccc32)cc1 | -9 | 0.9 | 1 | 1 | -7
CN(CC(=O)N1CCN(Cc2ccccc2)CC1)S(=O)(=O)c1cccc2nsnc12 | 1 | 0.9 | 0.9 | 1 | -2
N/C(=N\OC(=O)CCC1CCCC1)c1ccccn1 | 8 | 0.9 | 0.8 | 1 | -9
COc1cccc(/C=N/NC(=O)CSCC(=O)Nc2ccccc2)c1O | -3 | 0.9 | 1.1 | 1.2 | 99*
CN(C)S(=O)(=O)c1ccc(Cl)c(NC(=O)CSc2nc3ccccc3c(=O)n2CCCN2CCOCC2)c1 | -10 | 0.7 | 0.9 | 1 | 25
COCCCNC(=O)c1ccc(N2CCCC2)c(NS(=O)(=O)c2ccc(C)cc2)c1 | -1 | 1 | 1.3 | 2.2* | 4
O=C(COC(=O)C1(c2ccc(F)cc2)CCCC1)NCc1ccco1 | -8 | 1.2 | 1.3 | 1.2 | -8
O=C(Nc1ccccc1N1CCCCC1)c1ccc(-c2cccc(Cl)c2)o1 | -26 | 0.9 | 1 | 1 | 9
CC(C(=O)Nc1ccccc1Oc1ccccc1)c1ccccc1 (stereo not drawn) | 33 | 0.8 | 1 | 1 | -4
Cc1ccc(S(=O)(=O)Nc2cc(C(=O)NCCN3CCCC3)ccc2N2CCCCC2)cc1 | 3 | 1 | 1 | 0.9 | 99*
O=S(=O)(C/C(=C/CO)S(=O)(=O)c1ccccc1)c1ccccc1 | -8 | 1 | 1 | 1 | 55*
COc1cc(CNCc2cccs2)ccc1OCc1cccs1 | -3 | 0.8 | 0.9 | 0.9 | 100*
CSc1nnc(-c2sccc2OCc2ccc(C)cc2)n1C | 15 | 0.9 | 1.1 | 1.1 | 6
CCCCn1c(-c2csc(CC)c2)n[nH]c1=S | 67* | 0.9 | 0.9 | 0.9 | -4
CC1CC(C)CN(CCOCCSc2ccc(Cl)cc2)C1 (stereo not drawn) | 42 | 0.9 | 0.9 | 1 | 91*
Cc1ccc(S(=O)(=O)Nc2ccc(-c3cn4ccc(C)cc4n3)cc2)cc1 | 26 | 0.9 | 1 | 1.1 | 19
COc1ccc(NC(=S)N(CCCN2CCCC2)Cc2cccs2)cc1 | -12 | 1 | 1 | 0.9 | 80*
O=C(Cn1nc(CNc2ccc(Cl)cc2)[n+]2c1CCCCC2)c1ccc(Br)cc1 | 8 | 1 | 0.9 | 0.9 | 59*
CCCNc1nc(Nc2ccc(C)cc2)nc(N2CCCC2)n1 | 67 | 1 | 1 | 1 | 89*
O=[N+]([O-])c1cnn(-c2nc(-c3ccccc3)cc(C(F)(F)F)n2)c1 | -19 | 1 | 1 | 1 | -7
Cc1cc(C)n2nc(SCC(=O)N(C)c3c(N)n(Cc4ccccc4)c(=O)[nH]c3=O)nc2n1 | -5 | 0.9 | 1.1 | 1.1 | -7
CCOc1cc(CNc2ccc(O)cc2)cc(Br)c1OCc1ccccc1F | 13 | 0.8 | 0.7 | 0.7 | 80*
COC(=O)NC1CCC(NC(=O)OC)CC1 (stereo not drawn) | 9 | 0.9 | 1.1 | 1 | -1
CCC1=NN2C(=N)/C(=C\c3cccn3-c3ccc(C)cc3C)C(=O)N=C2S1 | 84* | 0.7 | 0.9 | 0.9 | 12
SMILES | WT yeast gro inh | Diaphorase act | PMI activator | PMI act satM6P | L major viab
COc1ccc(NCc2nc3ccccc3n2CCOc2ccc(C)cc2)cc1 | 71* | 0.9 | 0.8 | 0.8 | 91*
CCc1ccc(N2C(=O)C3C4CCC(C4=C(C)C)C3C2=O)cc1 (stereo not drawn) | -3 | 1.1 | 1.1 | 1.1 | 0
Cc1ccccc1NC(=S)NC1CCN(Cc2ccccc2)CC1 | 8 | 0.9 | 0.9 | 1 | 94*
COc1cccc(C(=O)N(c2ccc(C)cc2)C2C=CS(=O)(=O)C2)c1 (stereo not drawn) | 10 | 1 | 1.1 | 1 | -7
O=C(c1ccccc1)N1CCN(C2CCCCCC2)CC1 | -9 | 0.8 | 0.8 | 0.9 | 43
CCC(NC(=O)c1ccc([N+](=O)[O-])cc1[N+](=O)[O-])c1ccccc1 (stereo not drawn) | 15 | 0.9 | 0.8 | 0.8 | 92*
N#Cc1c(-c2ccco2)cc(-c2ccccn2)nc1N | -12 | 0.7 | 0.8 | 0.8 | 78*
CCn1c(=NC(=O)c2ccc(S(=O)(=O)N(C)C)cc2)sc2cccc(OC)c21 | 15 | 0.9 | 1.1 | 1 | 70*
CC1(C)CC(N2CCCC2)=CC(=[N+]2CCCC2)C1 | 6 | 0.9 | 0.7 | 0.9 | 99*
CCOC(=O)NC(=O)/C(C#N)=C(/C)N(C)C | -3 | 1 | 1.1 | 1 | -10
CC(=O)Nc1ccccc1NC(=O)c1cc(C)ccc1C | -5 | 1 | 1 | 1.1 | 11
CCn1cc(C(C)NC(=O)Nc2ccccc2C(=O)OC)c(C)n1 (stereo not drawn) | 9 | 1 | 1 | 1.1 | -6
CCOc1ccccc1NC(=O)/C=C/c1ccccc1[N+](=O)[O-] | 11 | 0.9 | 0.9 | 0.9 | 78*
O=C(N/N=C/c1cccc(OCc2ccccc2)c1)c1ccc(Br)cc1 | -13 | 1 | 0.9 | 0.9 | -5
Brc1ccc(Oc2ncc(CN3CCN(c4ccccc4)CC3)s2)cc1 | 53 | 0.9 | 0.9 | 0.9 | -4
CC(=O)Nc1ccccc1O | -7 | 1 | 1.1 | 1 | 14
CN(C)S(=O)(=O)c1cccc(N2C(=O)CC3(CCCCC3)CC2=O)c1 | 6 | 1 | 1 | 1 | 0
C=CCOc1ccccc1CN1CCSCC1 | 7 | 0.8 | 0.9 | 0.9 | 98*
O=C(Nc1cc(C(=O)N2CCOCC2)ccc1N1CCCC1)c1cccs1 | -22 | 1 | 1.7 | 2.1* | 0
COc1ccccc1C(=O)Nc1ccc2c(c1)nc(CN1CCCCC1)n2C | 3 | 0.9 | 0.9 | 0.8 | -5
Cn1c(N)c(S(=O)(=O)N2CCN(c3ccccc3)CC2)c(=O)n(C)c1=O | -12 | 0.9 | 1 | 1 | 0
Cc1cc(N2CCN(C)CC2)nc2ccc(NC(=S)NCCCN3CCN(C)CC3)cc12 | 7 | 1.2 | 1.1 | 1.1 | 3
CCN(CC)S(=O)(=O)c1ccc(Cl)c(C(=O)NCc2ccccc2Cl)c1 | -16 | 0.8 | 0.8 | 0.9 | 99*
COc1ccc(N2C(=O)NC(NC(=O)c3ccncc3)(C(F)(F)F)C2=O)cc1 (stereo not drawn) | 29 | 0.9 | 1 | 1 | -7
